For two compounds, Ki, IC50 and inhibition results are on record in ChEMBL document CHEMBL3091303, “1,3-Dialkyl-substituted tetrahydropyrimido[1,2-f]purine-2,4-diones as multiple target drugs for the potential treatment of neurodegenerative diseases” (Bioorg Med Chem, 2013).

Data set [1] addresses T1, Adenosine receptor A1 (Rattus norvegicus, UniProt P25099).
T1 sequence (P25099 whole entry): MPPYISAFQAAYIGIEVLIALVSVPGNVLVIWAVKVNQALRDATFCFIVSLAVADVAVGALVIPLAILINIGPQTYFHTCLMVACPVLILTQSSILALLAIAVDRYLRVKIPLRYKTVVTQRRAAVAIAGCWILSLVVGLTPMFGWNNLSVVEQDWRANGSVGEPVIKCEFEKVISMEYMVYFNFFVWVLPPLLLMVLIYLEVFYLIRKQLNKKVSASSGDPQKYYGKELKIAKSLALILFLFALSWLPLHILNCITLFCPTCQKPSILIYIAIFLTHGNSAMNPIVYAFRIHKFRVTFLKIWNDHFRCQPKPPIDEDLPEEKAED
Briefly: Binding affinity to rat adenosine A1 receptor.

The target in data set [2] is T2, Adenosine receptor A2b (Homo sapiens, UniProt P29275).
T2 sequence (P29275 whole entry): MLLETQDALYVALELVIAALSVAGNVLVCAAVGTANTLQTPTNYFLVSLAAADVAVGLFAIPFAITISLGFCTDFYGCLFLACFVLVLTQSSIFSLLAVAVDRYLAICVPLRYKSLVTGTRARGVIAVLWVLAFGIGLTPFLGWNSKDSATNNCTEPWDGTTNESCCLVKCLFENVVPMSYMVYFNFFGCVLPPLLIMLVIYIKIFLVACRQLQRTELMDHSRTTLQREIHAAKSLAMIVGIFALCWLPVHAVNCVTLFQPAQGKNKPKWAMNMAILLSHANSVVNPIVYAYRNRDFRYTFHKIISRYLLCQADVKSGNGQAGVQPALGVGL
The data set is described as follows: Displacement of [3H]PSB-603 from human adenosine A2B receptor.

Data set [3] deals with T3, Adenosine receptor A3 (Homo sapiens, UniProt P0DMS8).
T3 sequence (P0DMS8 whole entry): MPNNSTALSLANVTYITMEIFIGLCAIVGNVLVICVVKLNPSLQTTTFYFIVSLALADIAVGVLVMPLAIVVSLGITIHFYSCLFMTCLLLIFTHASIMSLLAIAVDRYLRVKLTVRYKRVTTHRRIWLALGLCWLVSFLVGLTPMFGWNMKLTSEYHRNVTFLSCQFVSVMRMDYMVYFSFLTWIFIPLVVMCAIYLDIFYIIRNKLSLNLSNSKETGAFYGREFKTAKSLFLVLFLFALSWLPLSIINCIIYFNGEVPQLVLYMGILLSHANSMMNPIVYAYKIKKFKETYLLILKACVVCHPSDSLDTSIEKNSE
The data set is described as follows: Displacement of [3H]PSB-11 from human adenosine A3 receptor expressed in CHO cells. The format is cell-based. For orientation: Loss of bound radioactivity is the signal in a displacement assay; it reports binding, not function.

Data set [4] has as its target T2, Adenosine receptor A2b. Briefly: Binding affinity to human adenosine A2B receptor.
Data set [5] addresses T1, Adenosine receptor A1. The data set is described as follows: Displacement of [3H]CCPA from adenosine A1 receptor in rat brain cortex. Format: tissue-based. The gist of the method: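 Radioligand binding to rat A1 receptors in rat brain cortical membrane preparations. Values are given as Ki, or as % inhibition of radioligand binding at the indicated concentration.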
Data set [6] deals with T4, Adenosine receptor A2a (Homo sapiens, UniProt P29274). The data set is described as follows: Displacement of [3H]MSX-2 from human adenosine A2A receptor expressed in CHO cells. The format is cell-based. In a few lines:
(§1)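 Radioligand binding to human receptors recombinantly expressed in Chinese hamster ovary (CHO) cells. Results are Ki, or % inhibition of radioligand binding at the indicated concentration.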

In data set [7] the target is T5, Adenosine receptor A1 (Homo sapiens, UniProt P30542).
T5 sequence (P30542 whole entry): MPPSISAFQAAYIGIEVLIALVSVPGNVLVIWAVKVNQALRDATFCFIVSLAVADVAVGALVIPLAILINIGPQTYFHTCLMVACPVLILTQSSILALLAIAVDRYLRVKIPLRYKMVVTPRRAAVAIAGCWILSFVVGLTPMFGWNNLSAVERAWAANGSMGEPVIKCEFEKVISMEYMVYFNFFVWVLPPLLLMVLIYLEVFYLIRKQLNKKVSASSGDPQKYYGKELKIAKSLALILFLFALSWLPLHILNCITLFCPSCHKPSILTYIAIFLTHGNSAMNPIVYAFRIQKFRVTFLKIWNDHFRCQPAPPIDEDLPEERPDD
The data set is described as follows: Binding affinity to human adenosine A1 receptor.

In data set [8] the target is T5, Adenosine receptor A1. The data set is described as follows: Displacement of [3H]CCPA from human adenosine A1 receptor expressed in CHO cells. The format is cell-based. The gist of the method:
as §1

Data set [9] deals with T6, Adenosine receptor A2a (Rattus norvegicus, UniProt P30543). The data set is described as follows: Binding affinity to rat adenosine A2A receptor.
T6 sequence (P30543 whole entry): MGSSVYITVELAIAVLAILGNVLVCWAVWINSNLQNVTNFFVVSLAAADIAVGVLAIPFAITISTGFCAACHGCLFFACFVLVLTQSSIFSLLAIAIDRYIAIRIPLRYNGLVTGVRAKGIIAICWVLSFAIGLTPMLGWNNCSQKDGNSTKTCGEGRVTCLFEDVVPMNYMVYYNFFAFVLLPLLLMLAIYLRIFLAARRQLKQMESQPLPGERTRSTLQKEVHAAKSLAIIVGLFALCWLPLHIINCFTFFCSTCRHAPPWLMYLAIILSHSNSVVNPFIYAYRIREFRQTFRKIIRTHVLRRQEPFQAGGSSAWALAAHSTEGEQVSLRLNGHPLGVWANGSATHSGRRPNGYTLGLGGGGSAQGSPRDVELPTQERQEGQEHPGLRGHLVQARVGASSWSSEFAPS
Data set [10] deals with T4, Adenosine receptor A2a. The data set is described as follows: Binding affinity to human adenosine A2A receptor.
Data set [11] addresses T3, Adenosine receptor A3. The data set is described as follows: Binding affinity to human adenosine A3 receptor.
The target of data set [12] is T7, Adenosine receptor A3 (Rattus norvegicus, UniProt P28647).
T7 sequence (P28647 whole entry): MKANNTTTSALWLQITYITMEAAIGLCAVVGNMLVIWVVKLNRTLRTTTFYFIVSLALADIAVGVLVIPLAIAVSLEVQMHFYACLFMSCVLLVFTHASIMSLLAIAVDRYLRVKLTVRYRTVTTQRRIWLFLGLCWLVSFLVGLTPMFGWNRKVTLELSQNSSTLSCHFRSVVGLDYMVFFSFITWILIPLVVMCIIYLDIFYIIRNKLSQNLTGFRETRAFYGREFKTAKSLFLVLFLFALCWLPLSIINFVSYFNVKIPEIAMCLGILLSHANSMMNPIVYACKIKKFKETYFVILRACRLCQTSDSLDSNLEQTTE
The data set is described as follows: Binding affinity to rat adenosine A3 receptor.

The target of data set [13] is T8, Amine oxidase [flavin-containing] A (Homo sapiens, UniProt P21397).
T8 sequence (P21397 whole entry): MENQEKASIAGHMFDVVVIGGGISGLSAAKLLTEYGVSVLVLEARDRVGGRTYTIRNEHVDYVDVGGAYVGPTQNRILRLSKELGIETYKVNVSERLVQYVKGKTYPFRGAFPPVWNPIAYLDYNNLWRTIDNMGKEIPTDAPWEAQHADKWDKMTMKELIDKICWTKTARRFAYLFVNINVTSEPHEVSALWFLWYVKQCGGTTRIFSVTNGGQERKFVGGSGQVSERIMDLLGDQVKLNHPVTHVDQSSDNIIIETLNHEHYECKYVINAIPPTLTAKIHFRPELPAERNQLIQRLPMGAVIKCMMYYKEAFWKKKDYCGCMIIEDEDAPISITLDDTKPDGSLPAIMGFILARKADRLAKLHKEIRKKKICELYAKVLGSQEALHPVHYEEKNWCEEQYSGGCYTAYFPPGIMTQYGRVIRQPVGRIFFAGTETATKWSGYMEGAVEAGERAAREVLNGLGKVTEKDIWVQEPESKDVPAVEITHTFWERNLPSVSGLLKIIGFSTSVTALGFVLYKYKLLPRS
The data set is described as follows: Inhibition of human MAO-A. The gist of the method: (§2)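 Human MAO-A and MAO-B inhibition, screened first at a test concentration of 10 µM.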

In data set [14] the target is T9, MAO-A (amine oxidase [flavin-containing] A) (Homo sapiens, UniProt P21397).
T9 sequence (P21397 whole entry): T8 sequence (P21397 whole entry)
The data set is described as follows: Inhibition of human MAO-A at 10 uM relative to control. The gist of the method: as §2

Data set [15] deals with T6, Adenosine receptor A2a. The data set is described as follows: Displacement of [3H]MSX-2 from adenosine A2A receptor in rat brain striatum. Format: tissue-based.
Data set [16] deals with T10, Amine oxidase [flavin-containing] B (Homo sapiens, UniProt P27338).
T10 sequence (P27338 whole entry): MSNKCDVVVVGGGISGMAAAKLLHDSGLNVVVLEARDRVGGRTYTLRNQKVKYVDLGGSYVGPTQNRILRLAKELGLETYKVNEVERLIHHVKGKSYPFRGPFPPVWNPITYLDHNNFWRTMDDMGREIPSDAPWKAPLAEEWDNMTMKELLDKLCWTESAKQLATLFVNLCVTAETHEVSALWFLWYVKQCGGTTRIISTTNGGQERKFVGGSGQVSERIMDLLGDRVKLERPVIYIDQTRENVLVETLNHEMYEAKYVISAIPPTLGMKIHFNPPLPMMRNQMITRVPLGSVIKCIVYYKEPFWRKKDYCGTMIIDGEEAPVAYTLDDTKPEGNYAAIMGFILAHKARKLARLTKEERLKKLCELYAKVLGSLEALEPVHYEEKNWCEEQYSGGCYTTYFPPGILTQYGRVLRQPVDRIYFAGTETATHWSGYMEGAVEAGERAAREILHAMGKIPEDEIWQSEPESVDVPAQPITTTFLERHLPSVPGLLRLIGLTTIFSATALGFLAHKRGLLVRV
Briefly: Inhibition of human MAO-B.

T4 sequence (P29274 whole entry): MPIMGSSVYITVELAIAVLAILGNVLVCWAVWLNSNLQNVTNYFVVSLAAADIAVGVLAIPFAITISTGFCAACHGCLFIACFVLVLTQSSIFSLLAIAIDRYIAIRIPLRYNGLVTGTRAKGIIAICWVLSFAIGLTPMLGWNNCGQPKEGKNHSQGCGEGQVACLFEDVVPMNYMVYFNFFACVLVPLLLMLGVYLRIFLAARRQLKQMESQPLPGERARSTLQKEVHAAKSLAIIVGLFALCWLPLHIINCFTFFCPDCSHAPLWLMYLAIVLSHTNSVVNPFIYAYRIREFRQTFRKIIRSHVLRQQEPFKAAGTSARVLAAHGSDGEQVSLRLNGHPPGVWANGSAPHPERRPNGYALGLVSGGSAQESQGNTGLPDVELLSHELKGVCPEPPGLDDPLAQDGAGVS

For the compound `Cn1c(=O)c2c(nc3n2CCCN3c2ccc(F)cc2)n(C)c1=O`, the inhibition constant Ki (commonly the dissociation constant of the complex between target and ligand, obtained from inhibition or displacement) in data set [1] was over 25 µM; in data set [2], 10 µM; in data set [3], 13.3 µM; in data set [4], 10 µM; in data set [5] it was over 25 µM; in [6], 1.18 µM. Moreover, the Ki in data set [7] was 16.7 µM; in data set [8] it was 16.7 µM; in data set [9], 0.147 µM; in [10] it was 1.88 µM; in data set [11] it was 13.3 µM.

`C#CCn1c(=O)c2c(ncn2C)n(C)c1=O`: the inhibition constant Ki is 11 µM in [1]; over 10 µM in [12]; over 10 µM in data set [3]; 11 µM in [5]; 5.6 µM in data set [9]; 5.6 µM in data set [15]. Also, the IC50 in data set [13] and in [16] was over 10 µM each time. Also, in [14], 10 µM produced 3% inhibition.
